Compound activity: PubChem BioAssay, several laboratories
Cav32 inh: blocks human Cav3.2 T-type calcium channel; AID 449739; B-score at 10 µM; 4% of 100,000 active; Cav3.2-expressing cells, Fluo-4 calcium fluorescence FDSS; active compounds read low; O95180;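 active = single-dose well whose peak fluorescence ratio is a statistical outlier from its plate by either plate-standardised score or position-corrected B-score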
PLK1 inh: inhibitors of human PLK1 kinase. P53350. recombinant PLK1 kinase, TR-FRET peptide phosphorylation. inhibition, % at 10 µM. 0.53% of 97,000 active. AID 619;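 active = inhibition of 50% or more in the single-concentration screen; inactive = inhibition below 50%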;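 also: 0% = DMSO max control and 100% = H-89 dihydrochloride min control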
HIV Rev-RRE inh: HIV Rev-RRE protein-RNA interaction inhibition. P05866. Rev peptide-RRE RNA binding, FRET. inhibition, % at 8 µM. 0.79% of 97,000 active. AID 704;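 active = inhibition above the screen-wide mean plus 3 SD, cut at about 35% in these data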;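 also: 0% = median DMSO wells and 100% = median Neomycin B control wells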
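Test system – labelled RRE RNA duplex and labelled Rev peptide · Signal – fluorescein-to-Cy5 FRET, 480 nm excitation · Evaluation – % inhibition of FRET ratio versus controls · Benchmarks – DMSO low control, neomycin B high control · Incubation – 5 min RNA-compound premix plus 15 min binding step, 25 °C · Medium – HEPES pH 7.5 salt buffer with EDTA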
EphB4 ephrin blk: blocks human EphB4 binding to ephrin-B2; P54760; EphB4 LBD / TNYL-RAW-Alexa532 peptide, fluorescence polarization; inhibition, % at 7 µM; 0.15% of 97,000 active; AID 720;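 active = inhibition above the screen-wide mean inhibition plus 3 SD, cut at about 15% in these data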;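 also: 0% = DMSO wells and 100% = excess unlabeled TNYL-RAW peptide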
Target sequence (P54760 whole entry, looked up, the tested form may be a part): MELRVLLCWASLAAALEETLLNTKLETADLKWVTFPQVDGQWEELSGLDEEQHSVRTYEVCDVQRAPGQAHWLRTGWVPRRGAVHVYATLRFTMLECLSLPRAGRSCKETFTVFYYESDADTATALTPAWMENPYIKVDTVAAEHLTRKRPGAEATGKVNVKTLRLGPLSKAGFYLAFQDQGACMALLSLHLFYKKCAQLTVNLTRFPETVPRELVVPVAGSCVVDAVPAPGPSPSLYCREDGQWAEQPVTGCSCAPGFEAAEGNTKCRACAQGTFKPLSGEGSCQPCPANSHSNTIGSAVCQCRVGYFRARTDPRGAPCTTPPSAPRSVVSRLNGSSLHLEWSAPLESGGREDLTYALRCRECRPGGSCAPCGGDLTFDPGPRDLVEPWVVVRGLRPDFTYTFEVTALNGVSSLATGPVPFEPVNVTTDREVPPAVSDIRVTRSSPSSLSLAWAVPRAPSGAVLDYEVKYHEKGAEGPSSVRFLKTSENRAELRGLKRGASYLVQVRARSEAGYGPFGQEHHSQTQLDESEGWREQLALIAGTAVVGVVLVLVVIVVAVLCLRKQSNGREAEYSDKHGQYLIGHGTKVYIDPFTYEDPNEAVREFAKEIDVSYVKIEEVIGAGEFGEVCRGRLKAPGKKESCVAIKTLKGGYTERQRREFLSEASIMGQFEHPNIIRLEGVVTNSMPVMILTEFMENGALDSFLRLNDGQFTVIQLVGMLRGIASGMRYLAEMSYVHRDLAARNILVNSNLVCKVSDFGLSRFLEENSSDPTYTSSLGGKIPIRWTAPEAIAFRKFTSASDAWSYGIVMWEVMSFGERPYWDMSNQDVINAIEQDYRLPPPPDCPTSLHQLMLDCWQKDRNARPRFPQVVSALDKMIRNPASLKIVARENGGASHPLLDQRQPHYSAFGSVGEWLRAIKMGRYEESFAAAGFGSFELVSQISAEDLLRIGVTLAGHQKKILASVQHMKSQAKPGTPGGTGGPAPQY
FAK inh: FAK (human) kinase inhibition. AID 727. 0.84% of 97,000 active. biochemical FAK kinase activity assay. inhibition, %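 (tested at 7 µM)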. Q05397; in the data active = inhibition above about 19%;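 also: 0% = DMSO and 100% = reference compound high control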
PLK1 PBD inh: blocks phosphopeptide binding to human Plk1 polo box domain | P53350 | Plk1 PBD phosphopeptide binding, fluorescence polarization | inhibition, %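 (tested at about 20 µM)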 | 0.13% of 97,000 active; in the data active = inhibition above about 34%, passing the limit was not always enough
An asterisk follows results filed as active; . = no result shown; ! = not confirmed by another sample; [ ] = another dose, or the depositor's remark. Most compounds without a hit are left out; they make up all but 5.3% or so of the library.

SMILES	Cav32 inh	PLK1 inh	HIV Rev-RRE inh	EphB4 ephrin blk	FAK inh	PLK1 PBD inh
Cc1cc2ncn(C(=O)c3c(-c4ccccc4Cl)noc3C)c2cc1C	-1.3	-5	10	-5	1	-7
Cc1ccc(NS(=O)(=O)c2cc(C(=O)NCc3ccccn3)ccc2Cl)cc1C	-0.072	-8	8	3	0	-9
Clc1cccc(Cl)c1COn1nnc2ccccc21	-2.9	16	4	3	2	-4
O=C(NCc1ccccc1)C(c1ccc(F)cc1)N(Cc1ccc2c(c1)OCO2)C(=O)Cn1nnc(-c2cccs2)n1 (centres undefined)	-5.1*	-15	6	3	-2	-10
CC1(C)CC(=O)C2=C(C1)OC(N)=C(C#N)C21CCN(Cc2ccccc2)CC1	-1.1	.	.	.	.	.
CCOC(=O)Cn1c(=O)n(Cc2ccco2)c(=O)c2ccc(C(=O)NCCc3ccccc3)cc21	-4.6*	-4	-1	-2	2	-18
CCc1ccc(-c2nn(-c3cc(Cl)ccc3[N+](=O)[O-])c(=O)c3ccccc23)cc1	-3.6*	1	17	-1	3	11
CC(=O)Nc1ccc(NC(=O)CN2CCN(c3cccc(C(F)(F)F)c3)CC2)cc1	0.92	-11	13	2	-1	1
Cc1ccc(C)c(N2CCN(C(=O)c3ccc4nc(-c5ccco5)c(-c5ccco5)nc4c3)CC2)c1	-2.1	-9	4	8	2	-5
Cc1cccc(N(C(=O)c2ccc(CN3CCOCC3)o2)C(C(=O)NC(C)(C)C)c2ccc(F)cc2)c1 (centres undefined)	-2.8	-7	-8	-6	-2	-2
COc1ccc(-c2noc(CSc3nnc(Cc4ccccc4)n3-c3cccc(C)c3)n2)cc1OC	-5.5*	-11	-1	-4	1	23
Cc1nnc(NC(=O)C2c3ccccc3Oc3ccccc32)s1	-0.39	-11	8	7	3	21
O=C(C1=C[C@H](C2CC2)C[C@H](OCCCCO)O1)N1CCOCC1	0.47	.	.	.	.	.
CCOC(=O)C1=C(CSc2nc(CC)c(C)cc2C#N)OC(N)=C(C#N)C1c1ccc(OC)cc1 (centres undefined)	-8.4*	-12	24	6	1	-20
CCOC(=O)/C=C1\SCC(=O)N1CC(=O)Nc1ccc(C(C)C)cc1	-3.8*	0	16	3	-1	14
O=C(Cn1nnc(-c2ccc(Cl)cc2)n1)NC1CC2CCC1C2 (centres undefined)	-4.6*	-3	11	2	6	-3
COc1ccccc1NC(=O)c1ccc(N)cc1	-4.2*	6	7	1	0	-14
COc1ccc(C2=NOC(C)(c3nnc(-c4ccccc4)o3)C2)cc1 (centres undefined)	-1.7	.	.	.	.	.
Cc1nc(N2CCN(C(=O)COc3ccccc3)CC2)c2c(C)c(C)sc2n1	-4*	5	10	-5	1	8
CCOC(=O)CC(=O)CSc1nc(-c2cccnc2)ccc1C#N	-2.2	-15	88*[fluorescence artefact?]	4	3	6
C#CCOCCOCCOCCNc1nc(N2CCOCC2)nc(N2CCN(C(=O)Cn3cc(CC(C)O)nn3)CC2)n1 (centres undefined)	0.022	.	.	.	.	.
CCn1c(=NC(=O)CSC(C)=O)sc2cc(F)ccc21	-11*	-8	5	-1	2	5
Cc1ccc2c(CC(=O)NCc3ccco3)coc2c1C	-9.4*	-4	7	6	1	-25
CCOC(=O)c1cnn(-c2ccccc2)c1NC(=O)C(F)(F)C(F)(F)C(F)(F)F	-0.2	-14	2	-5	-1	-17
CCOC(=O)c1c2c(n(C)c1COC)C(=O)C(=O)c1ccc(Br)cc1-2	-0.66	-8	12	4	52*	12
SMILES	Cav32 inh	PLK1 inh	HIV Rev-RRE inh	EphB4 ephrin blk	FAK inh	PLK1 PBD inh
CCOC(=O)c1cccc(NC2c3ccccc3C(=O)N2Cc2ccco2)c1 (centres undefined)	-6.6*	3	14	-1	15	-20
COc1ccc(CCCc2nnc(SCC(=O)Nc3cc(C)c(C)cc3Br)o2)cc1	-5.1*	2	1	1	4	-11
CCOC(=O)CSc1nc2ccccc2c(=O)n1CC1CCCC1	-3.5*	-11	18	2	0	11
CCc1ccc(-c2nc(CN3CCCC(C(=O)O)C3)c(C)o2)cc1 (centres undefined)	0.58	28	-3	-4	-7	19
CCOc1cc(C(=S)N2CCCCC2)ccc1OS(=O)(=O)c1ccc(Cl)cc1	-5*	-6	0	-7	13	-33
O=C(Nc1ccccc1)c1ccc(S(=O)(=O)N2CCCCC2)cc1	-0.027	-2	-3	-9	-3	19
Cc1ccc(C(=O)CC2(O)C(=O)N(CCc3ccccc3)c3ccc(Br)cc32)o1 (centres undefined)	-7.1*	-7	14	10	-3	-12
Cc1ccc(/C=C2\CCC3=C2OC(N)=C(C#N)C3c2ccc(C)cc2)cc1 (centres undefined)	-6.5*	-9	138*[fluorescence artefact?]	-3	4	-120
O=C1c2cccc3c(O)ccc(c23)C(=O)N1Cc1ccccc1	-10*	-14	131*[fluorescence artefact?]	10	1	-167
CCN(CC)S(=O)(=O)c1cccc(-c2nnc(SCCOc3ccc(Cl)cc3)o2)c1	-7.9*	-4	9	-4	3	-20
CCOc1ccc(C(=O)Nc2c3c(nn2C(C)(C)C)CSC3)cc1OCC	-3.3*	-10	-3	-2	3	-21
C/C(=N\Nc1nc2c(s1)CCCC2)c1ccccc1	-0.2	-14	-5	1	3	1
CCCn1c(SCC(=O)NC2CCCCC2C)n[nH]c1=O (centres undefined)	0.22	3	3	-5	1	12
CN(C)c1ccc(C(=O)OCC(=O)NCC2CCCO2)cc1 (centres undefined)	-0.56	-14	2	-10	-1	19
CCN(CC)c1cnn(C/C(=N\OC)c2ccc(Cl)cc2)c(=O)c1Br	-5.1*	-13	4	-6	4	-8
CC(C)(C)n1ncc2c(=O)n(CC(=O)Nc3ccc(Cl)cc3)cnc21	-9.5*	-17	14	0	0	12
O=C1c2ccccc2-c2cccc(NS(=O)(=O)c3ccc(C(F)(F)F)cc3)c21	-0.79	-9	100*[fluorescence artefact?]	-1	-1	-43
CCS(=O)(=O)n1nc(-c2ccccc2)nc1NCc1ccco1	-1.4	-1	1	1	3	-3
CCOC(=O)c1nnn(CC(=O)N2N=C(c3ccc(Cl)cc3)CC2c2ccc(OC)cc2)c1C(=O)OCC (centres undefined)	-4.2	-8	5	5	3	-4
O=C(CCSc1nnc2scc(-c3ccccc3)n12)Nc1nc(-c2ccccc2)ns1	-4.6*	-12	6	4	1	-8
C#CCNC(=O)C1=C[C@H](c2ccc(Br)cc2)C[C@H](OCCCCO)O1	1	.	.	.	.	.
CC(C)(C)NC(=O)CSc1nc(O)cc(=O)n1-c1ccccc1F	0.079	-16	53*	-4	-1	-17
O=C(/C=C/c1ccc(F)cc1)NCCC1=CCCCC1	-6.2*	-8	5	0	0	40
